ChEMBL document CHEMBL1133770, “Synthesis and antitumor activity of new benzoheterocyclic derivatives of distamycin A” (J Med Chem, 2000)
Values joined by “and” are separate entries in the source; they are usually repeats but may differ in a detail not shown here. Equal entries are not always repeated.

What was measured:
L1210 [1] = experiment: In vivo optimal nontoxic dose against murine L1210 leukemia cells after i.v. administration day 1 after tumor i.v. inoculation.
L1210 [2] = experiment: Inhibition of growth in L1210 leukemia cells resistant to Tallimustine.; format: functional, cell-based; settings: Mus musculus
Outline: (§1)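 L1210 murine leukemia cells and their doxorubicin-resistant and tallimustine-resistant sublines were grown as stationary suspension in RPMI 1640 with 10% fetal calf serum, 2 mM L-glutamine, β-mercaptoethanol and antibiotics. Compounds were dissolved in DMSO at 1 mg/mL (stock) and diluted in medium. Exponentially growing cells were exposed continuously for 48 h, and survivors were counted electronically. IC50 (cell number reduced to 50% of untreated control) was taken from dose-response curves. Duplicate cultures were used, with vehicle controls.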

L1210 [3] = experiment: In vitro antitumor activity evaluated against L1210 murine leukemia cell line; format: functional, cell-based; settings: Mus musculus
Outline: as §1

L1210 [4] = experiment: Inhibition of growth in L1210 leukemia cells resistant to doxorubicin(DX).; format: functional, cell-based; settings: Mus musculus
Outline: as §1

L1210 [5] = experiment: In vivo median survival time of treated vs untreated mice x 100 against murine L1210 leukemia cells after iv treatment on day 1 after tumor iv transplant; format: functional, Mus musculus
Estrogen receptor = Estrogen receptor (Homo sapiens, UniProt Q92731+P03372); experiment: Tested for 50% inhibition of generation of Human estrogen receptor polymerase chain reaction(PCR) products; format: protein assay
[6] = Resistance index(RI) = Ratio between IC50 value on resistant cells and sensitive cells; format: functional
Outline: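 L1210/DX (doxorubicin-resistant), L1210/tallimustine-resistant and parental L1210 cells grown as stationary suspension in RPMI 1640 with 10% FCS. Compounds from 1 mg/mL DMSO stock, diluted in medium. Exponentially growing cells exposed continuously for 48 h, with duplicate cultures per concentration and vehicle controls. Survivors counted electronically; IC50 taken from dose-response curves. RI = resistant-line IC50 / parental L1210 IC50.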

L1210 [7] = experiment: Ratio between IC50 value on resistant cells and sensitive cells; format: functional, Mus musculus; design: reference not given here
Outline: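 Murine L1210 leukemia cells, parental and doxorubicin- or tallimustine-resistant sublines, were grown in stationary suspension in RPMI 1640 with 10% FCS, 2 mM glutamine, […] and antibiotics. Exponentially growing cells were exposed continuously for 48 h to graded concentrations from a 1 mg/mL DMSO stock, and survivors were counted electronically. IC50 came from dose-response curves, with duplicate cultures and at least two repeats. RI was the IC50 on resistant cells divided by the IC50 on sensitive cells.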

L1210 [8] = experiment: In vivo median survival time of treated vs untreated mice x 100 against murine L1210 leukemia cells after ip treatment on day 1 after tumor iv transplant; format: functional, Mus musculus
L1210 [9] = experiment: In vivo optimal nontoxic dose against murine L1210 leukemia cells after ip treatment on day 1 after tumor ip transplant; format: functional, Mus musculus
Outline: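 L1210 leukemia cells (10^5/mouse) were implanted ip or iv in female mice, 10 per group. Compounds were made fresh in 10% Tween 80/90% saline and given ip or iv on day 1 after implant, over a dose-response range. […] Toxicity was judged by gross autopsy and weight loss.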

Row | Structure (SMILES) | Optimal dose (L1210 [1]) | IC50 (L1210 [2]) | IC50 (L1210 [3]) | IC50 (L1210 [4]) | T/C (L1210 [5]) | IC50 (Estrogen receptor) | Resistance index [6] | Resistance index (L1210 [7]) | T/C (L1210 [8]) | Optimal dose (L1210 [9])
1 | C=C(Br)C(=O)Nc1ccc2c(c1)cc(C(=O)Nc1cc(C(=O)Nc3cc(C(=O)Nc4cc(C(=O)NCCC(=N)N)n(C)c4)n(C)c3)n(C)c1)n2C.Cl | 6.2 mg/kg | 150 nM | 2.4 nM | 43 nM | 192% |  |  |  |  | 
2 | Cl.Cn1cc(NC(=O)c2cc(NC(=O)c3cc(NC(=O)c4cc5cc(NC(=O)c6ccc(N(CCCl)CCCl)cc6)ccc5n4C)cn3C)cn2C)cc1C(=O)NCCC(=N)N | 25 mg/kg | 1.2 nM | 61.7 nM | 0.42 nM | 183% | 5 nM | 6.8 and 19 |  |  | 
3 | C=C(Br)C(=O)Nc1ccc2c(c1)cc(C(=O)Nc1cc(C(=O)Nc3cc(C(=O)NCCC(=N)N)n(C)c3)n(C)c1)n2C.Cl | 3.1 mg/kg | 150 nM | 15.3 nM | 41 nM | 133% |  |  |  |  | 
4 | C=C(Br)C(=O)Nc1cc(C(=O)Nc2cc(C(=O)Nc3cc(C(=O)NCCC(=N)N)n(C)c3)n(C)c2)n(C)c1.Cl |  | 1.2 nM |  |  |  |  |  | 68 and 156 |  | 
5 | Cl.Cn1cc(NC(=O)c2cc(NC(=O)c3cc(NC(=O)c4cc5cc(N(CCCl)CCCl)ccc5n4C)cn3C)cn2C)cc1C(=O)NCCC(=N)N | 1.6 mg/kg | 1.2 nM | 14.7 nM | 0.42 nM | 457% | 1 nM |  | 6.8 and 19 |  | 
6 | Cn1cc(NC(=O)c2cc(NC(=O)c3cc(NC(=O)c4cc(NC=O)cn4C)cn3C)cn2C)cc1C(=O)NCCC(=N)N |  | 1.2 nM |  | 0.42 nM |  |  |  |  |  | 
7 | Cl.Cn1cc(NC(=O)c2cc(NC(=O)c3cc(N(CCCl)CCCl)cn3C)cn2C)cc1C(=O)NCCC(=N)N | 0.78 mg/kg |  | 3.9 nM |  | 117% |  |  |  | 138% | 1.6 mg/kg
8 | C=C(Br)C(=O)Nc1cc(C(=O)Nc2cc(C(=O)Nc3cc(C(=O)Nc4cc(C(=O)NCCC(=N)N)n(C)c4)n(C)c3)n(C)c2)n(C)n1.Cl |  |  | 13.3 nM | 0.42 nM |  |  |  |  | 200% | 6.2 mg/kg
9 | Cl.Cn1cc(NC(=O)c2cc(NC(=O)c3cc(NC(=O)c4cc5cc(N(CCCl)CCCl)ccc5[nH]4)cn3C)cn2C)cc1C(=O)NCCC(=N)N | 0.39 mg/kg | 1.2 nM | 8 nM | 0.42 nM | 174% | 1 nM |  | 6.8 and 19 |  | 
10 | Cn1cc(NC(=O)c2cc(NC(=O)c3cc(NC=O)cn3C)cn2C)cc1C(=O)NCCC(=N)N [STALLIMYCIN] |  | 142000 nM | 10100 nM | 459000 nM |  | 20 nM |  |  |  | 
11 | Cl.Cn1cc(NC(=O)c2cc(NC(=O)c3cc(NC(=O)c4nc(NC(=O)c5ccc(N(CCCl)CCCl)cc5)cn4C)cn3C)cn2C)cc1C(=O)NCCC(=N)N |  | 5 nM | 2370 nM | 0.42 nM |  |  |  | 2 and 2.1 | 125% | 
12 | Cl.Cn1cc(NC(=O)c2cc(NC(=O)c3cc(NC(=O)c4cc5cc(NC(=O)c6ccc(N(CCCl)CCCl)cc6)ccc5[nH]4)cn3C)cn2C)cc1C(=O)NCCC(=N)N | 3.1 mg/kg | 0.88 nM | 95.3 nM | 0.54 nM | 163% | 7.5 nM |  | 5.7 and 9.2 |  | 
13 | Cl.Cn1cc(NC(=O)c2cc(NC(=O)c3cc(NC(=O)c4cc(NC(=O)c5ccc(N(CCCl)CCCl)cc5)nn4C)cn3C)cn2C)cc1C(=O)NCCC(=N)N |  | 10.4 nM | 34.5 nM | 0.42 nM |  |  |  | 326.2 and 302.3 | 144% | 3.1 mg/kg
14 | Cl.Cn1cc(NC(=O)c2cc(NC(=O)c3cc(NC(=O)c4cc5cc(N(CCCl)CCCl)ccc5o4)cn3C)cn2C)cc1C(=O)NCCC(=N)N | 0.39 mg/kg | 1.2 nM | 3.7 nM | 0.42 nM | 200% | 3 nM |  | 6.8 and 19 |  | 
15 | Cl.Cn1cc(NC(=O)c2cc(NC(=O)c3cc(NC(=O)c4ccc(N(CCCl)CCCl)cc4)cn3C)cn2C)cc1C(=O)NCCC(=N)N [TALLIMUSTINE CHLORIDE] | 3.1 mg/kg |  |  |  | 133% |  |  |  |  | 3.1 mg/kg
16 | Cl.Cn1cc(NC(=O)c2cc(NC(=O)c3cc(NC(=O)/C=C/c4ccc(N(CCCl)CCCl)cc4)cn3C)cn2C)cc1C(=O)NCCC(=N)N | 6.2 mg/kg |  |  |  | 267% |  |  |  |  | 
17 | C=C(Br)C(=O)Nc1cc(C(=O)Nc2cc(C(=O)Nc3cc(C(=O)Nc4cc(C(=O)NCCC(=N)N)n(C)c4)n(C)c3)n(C)c2)n(C)c1.Cl | 1.6 mg/kg |  |  | 0.42 nM | 200% |  |  |  | 725% | 3.1 mg/kg
18 | Cl.Cn1cc(NC(=O)c2cc(NC(=O)c3cc(NC(=O)c4cc5cc(NC(=O)c6ccc(N(CCCl)CCCl)cc6)ccc5o4)cn3C)cn2C)cc1C(=O)NCCC(=N)N | 6.2 mg/kg | 1.2 nM | 43.5 nM | 0.42 nM | 150% |  |  | 6.8 and 19 |  | 
19 | C=C(Br)C(=O)Nc1ccc2oc(C(=O)Nc3cc(C(=O)Nc4cc(C(=O)Nc5cc(C(=O)NCCC(=N)N)n(C)c5)n(C)c4)n(C)c3)cc2c1.Cl | 0.78 mg/kg | 210 nM | 6.1 nM | 39 nM | 117% |  |  |  |  | 
20 | Cl.Cn1cc(NC(=O)c2cc(NC(=O)c3cc(NC(=O)c4nc5cc(NC(=O)c6ccc(N(CCCl)CCCl)cc6)ccc5[nH]4)cn3C)cn2C)cc1C(=O)NCCC(=N)N |  | 1.2 nM | 1420 nM | 0.42 nM |  | 5 nM |  | 6.8 and 19 |  | 
21 | C=C(Br)C(=O)Nc1ccc2[nH]c(C(=O)Nc3cc(C(=O)Nc4cc(C(=O)Nc5cc(C(=O)NCCC(=N)N)n(C)c5)n(C)c4)n(C)c3)cc2c1.Cl | 12.5 mg/kg | 140 nM | 4.1 nM | 36 nM | 213% |  |  |  |  | 
22 | Cl.Cn1cc(NC(=O)c2cc(NC(=O)c3cc(NC(=O)c4cc(N(CCCl)CCCl)cn4C)cn3C)cn2C)cc1C(=O)NCCC(=N)N | 0.39 mg/kg |  | 0.081 nM |  | 133% |  |  |  | 188% | 0.39 mg/kg
23 | C=C(Br)C(=O)Nc1cn(C)c(C(=O)Nc2cc(C(=O)Nc3cc(C(=O)Nc4cc(C(=O)NCCC(=N)N)n(C)c4)n(C)c3)n(C)c2)n1.Cl |  | 1.2 nM | 46.9 nM | 0.42 nM |  |  |  | 15.5 and 13.9 | 163% | 6.2 mg/kg
24 | Cl.Cn1cc(NC(=O)c2cc(NC(=O)c3cc(NC(=O)c4cc(NC(=O)c5ccc(N(CCCl)CCCl)cc5)cn4C)cn3C)cn2C)cc1C(=O)NCCC(=N)N | 0.4 mg/kg | 1.2 nM |  |  |  |  |  | 19 |  | 
